Experimental data collected from several papers.
JAK1 JH1: Tyrosine-protein kinase JAK1, JH1 (JAK1, Homo sapiens, UniProt P23458)
JAK1: Tyrosine-protein kinase JAK1 (JAK1, Homo sapiens, UniProt P23458)
JAK1 JH2: Tyrosine-protein kinase JAK1, JH2 (JAK1, Homo sapiens, UniProt P23458)

Compound | target | assay | conditions | measurement | result
Cc1ccc(NC(=O)c2ccc(C)c(C(F)(F)F)c2)cc1C#Cc1nn(C2CCC(O)CC2)c2ncnc(N)c12 (stereo not shown) | JAK1 JH1 | cell-free assay | 10 µM | remaining signal | 3%
O=C(Nc1cnn(-c2csc(C(=O)NC3COC3)c2)c1)Nc1ccccc1Cl | JAK1 | enzyme activity, inhibitor | 5 µM | remaining activity | 98.7%
N#CCCc1ccc2c(c1)-c1[nH]c3ccc([N+](=O)[O-])cc3c1CC(=O)N2 | JAK1 | cell-free assay | 0.5 µM | remaining signal | 91.9%
CN(C)C(=O)Cn1cc(-c2nc(C3(c4ccc(-c5cnc(N)nc5)cc4)CC3)no2)cn1 | JAK1 JH2 | cell-free assay, competition with immobilised ligand | 1 µM | remaining binding | 100%
Oc1ccc(-c2nc(-c3ccncc3)c(-c3ccc(F)cc3)[nH]2)cc1 | JAK1 | cell-free assay | 0.5 µM | remaining signal | 102%
O=c1nc(-c2ccccn2)sc2ccccc12 | JAK1 JH2 | binding, competition with immobilised ligand | 1 µM | remaining binding | 86%
COc1cc2ncnc(Nc3ccc(Oc4ccccc4)c(C)c3C)c2cc1OC | JAK1 | enzyme activity, inhibitor | 1 µM | inhibition | -4%
Cc1c[nH]c2nccc(Oc3c(F)cc(Nc4cc(Cl)nc(N)n4)cc3F)c12 | JAK1 JH1 | cell-free assay, competition with immobilised ligand | 0.1 µM | remaining binding | 80%
CC(C)(C)c1nc(-c2cccc(NS(=O)(=O)c3c(F)cccc3F)c2F)c(-c2ccnc(N)n2)s1 | JAK1 | enzyme activity, inhibitor, radiometric | 1 µM | remaining activity | 84%
CCCS(=O)(=O)Nc1ccc(F)c(C(=O)c2c[nH]c3ncc(-c4ccc(Cl)cc4)cc23)c1F | JAK1 | enzyme activity, inhibitor | 1 µM | inhibition | < 20%
CC(C)(O)[C@H]1CC[C@H](Nc2ccc3ncc(-c4cccc(C(F)(F)F)c4)n3n2)CC1 | JAK1 | enzyme activity, inhibitor | 1 µM | remaining activity | 82.4%
O=C(Nc1cnn(-c2csc(C(=O)NC3COC3)c2)c1)Nc1c(F)cccc1Cl | JAK1 | enzyme activity, inhibitor | 5 µM | remaining activity | 107%
CC/C(=N\NC(=O)NCc1cccc(O)c1)c1ccc(O)c(C)c1O | JAK1 | enzyme activity, inhibitor | 0.1 µM | inhibition | 3.4%
COc1cc(Cl)c(C(=O)N[C@@H](CN[C@H]2CC[C@@H](N)CC2)Cc2ccc(C#N)cc2)cc1-c1ccc(CN[C@H](C)c2ccc(C)cc2)o1 | JAK1 JH1 | enzyme activity, inhibitor | 1 µM | remaining activity | 101%
O=C1Nc2ccc(Cl)cc2C1=Cc1cc(Cl)c(O)c(Cl)c1 | JAK1 | cell-free assay | 0.5 µM | remaining signal | 103%
CS(=O)(=O)NCC[C@H](NC(=O)c1cncc2c1cnn2-c1ccc(F)cc1)c1ccnc(S(C)(=O)=O)c1 | JAK1 JH1 | cell-free assay, competition with immobilised ligand | 1 µM | remaining binding | 96%
C=CC(=O)Nc1cc(Nc2nccc(Nc3cc(Cl)c(F)cc3C(C)(C)O)n2)c(OC)cc1N1CC[C@@H](N(C)C)C1 | JAK1 | enzyme activity, inhibitor | 1 µM | inhibition | 6%
Cc1ccc(C(=O)Nc2ccc(CN3CCN(C)CC3)c(C(F)(F)F)c2)cc1C#Cc1cnc2cccnn12 | JAK1 | enzyme activity, inhibitor | 23.5 nM | remaining activity | 86%
C[C@@H]1CCN(c2nccc(-c3cnn4ncccc34)n2)C1 | JAK1 JH1 | cell-free assay | 1 µM | remaining signal | 82%
O=C(O)[C@H]1[C@H](Cn2nnc3ccccc3c2=O)CC[C@@H]1C(=O)c1ccc(OCCC2CCOCC2)cc1 | JAK1 JH1 | cell-free assay, competition with immobilised ligand | 1 µM | remaining binding | 88%
Cc1ccc(C(=O)NCc2ccsc2)cc1C#Cc1cn(C(C)C)c2ncnc(N)c12 | JAK1 JH1 | enzyme activity, inhibitor | 1 µM | activity vs control | 94%
c1nc2c(Nc3ccc4c(c3)OCCO4)nc(Nc3ccc4c(c3)OCCO4)nc2[nH]1 | JAK1 JH2 | enzyme activity, inhibitor | 10 µM | activity vs control | 2.5%
CN(c1ccnc(CNc2nc(Nc3ccc4c(c3)CC(=O)N4)ncc2C(F)(F)F)n1)S(C)(=O)=O | JAK1 JH1 | cell-free assay, competition with immobilised ligand | 1 µM | remaining binding | 94%
Nc1ncnc2occ(-c3ccc(NC(=O)Nc4cc(C(F)(F)F)ccc4F)cc3)c12 | JAK1 JH2 | cell-free assay, inhibitor | 20 µM | remaining signal | 67%
CC(=O)N1CCC(c2ccc(C(=O)NC(=N)N)cc2C(F)(F)F)CC1 | JAK1 JH2 | cell-free assay, competition with immobilised ligand | 1 µM | remaining binding | 100%
O=C(CSc1nc2nccnc2c(=O)n1CCc1ccccc1)Nc1nccs1 | JAK1 | enzyme activity, inhibitor | 10 µM | inhibition | 1%
O=C(N1CCS(=O)(=O)CC1)N1C[C@H](c2ccc(OC(F)(F)F)cc2)C[C@H](c2nc(C3CC3)no2)C1 | JAK1 JH2 | cell-free assay, competition with immobilised ligand | 1 µM | remaining binding | 100%
CN(C)C1CCN(CC#Cc2nn(C3CCCC3)c3nc(NCc4ccccc4)ncc23)C1 (stereo not shown) | JAK1 | enzyme activity, inhibitor, FRET | 0.1 µM | inhibition | 2%
